This note sets out measurements from ChEMBL document CHEMBL1156157, “1,7-Disubstituted oxyindoles are potent and selective EP(3) receptor antagonists” (Bioorg Med Chem Lett, 2010).

One data set concerns the target Prostacyclin receptor (Homo sapiens, UniProt P43119). The data set is described as follows: Binding affinity to human IP receptor by radioligand displacement assay. In short, it runs like this: (§1)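 Radioligand displacement assays on a human prostanoid receptor panel (EP2, EP4, FP, IP). IC50 values reported in µM.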
(In general: Displacement assays read how much labelled ligand stays bound in the presence of the test substance.)

Another data set deals with T1, Cytochrome P450 1A2 (Homo sapiens, UniProt P05177).
T1 sequence (P05177 whole entry): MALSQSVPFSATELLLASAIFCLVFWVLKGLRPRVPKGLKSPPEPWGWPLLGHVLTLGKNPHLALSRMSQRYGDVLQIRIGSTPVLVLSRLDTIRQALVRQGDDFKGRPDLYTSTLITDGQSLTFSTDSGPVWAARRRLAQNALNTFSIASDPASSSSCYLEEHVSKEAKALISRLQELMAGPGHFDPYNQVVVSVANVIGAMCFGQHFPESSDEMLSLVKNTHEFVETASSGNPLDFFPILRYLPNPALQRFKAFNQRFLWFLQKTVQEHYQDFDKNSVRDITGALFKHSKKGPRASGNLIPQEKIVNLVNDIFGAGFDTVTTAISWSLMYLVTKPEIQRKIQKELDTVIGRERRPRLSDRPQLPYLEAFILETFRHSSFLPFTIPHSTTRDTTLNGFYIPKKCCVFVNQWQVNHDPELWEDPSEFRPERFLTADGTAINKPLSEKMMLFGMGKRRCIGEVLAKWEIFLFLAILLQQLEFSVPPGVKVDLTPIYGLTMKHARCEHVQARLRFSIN
Description: Inhibition of human CYP1A2. Format: ADME.

Data set [1] deals with T2, Prostaglandin E2 receptor EP3 subtype (Homo sapiens, UniProt P43115).
T2 sequence (P43115 whole entry): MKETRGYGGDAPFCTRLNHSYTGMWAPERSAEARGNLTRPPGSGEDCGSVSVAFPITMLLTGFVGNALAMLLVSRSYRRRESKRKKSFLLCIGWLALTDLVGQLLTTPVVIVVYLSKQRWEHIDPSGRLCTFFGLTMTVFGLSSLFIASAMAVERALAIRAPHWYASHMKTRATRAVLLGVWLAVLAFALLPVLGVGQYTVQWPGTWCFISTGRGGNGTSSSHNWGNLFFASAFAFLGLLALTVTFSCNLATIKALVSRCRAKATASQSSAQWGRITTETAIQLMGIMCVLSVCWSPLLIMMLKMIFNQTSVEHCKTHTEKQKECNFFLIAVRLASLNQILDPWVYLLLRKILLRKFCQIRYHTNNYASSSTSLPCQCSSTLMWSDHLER
Description: Displacement of [3H]PGE2 from human EP3 receptor in presence of 10% human serum.

The target in data set [2] is T2, Prostaglandin E2 receptor EP3 subtype. The data set is described as follows: Displacement of [3H]PGE2 from human EP3 receptor in buffer.
The target of data set [3] is T3, Cytochrome P450 3A4 (Homo sapiens, UniProt P08684). The data set is described as follows: Inhibition of human CYP3A4 using 7-benzyloxy-4-trifluoromethylcoumarin as substrate. Format: ADME. In short, it runs like this:
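Inhibition of human CYP3A4 with 7-benzyloxy-4-trifluoromethylcoumarin (BFC) as substrate. Values given as IC50.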

Data set [4] has as its target Prostaglandin F2-alpha receptor (Homo sapiens, UniProt P43088). The data set is described as follows: Binding affinity to human FP receptor by radioligand displacement assay. In short, it runs like this:
as §1

Another data set has as its target Cytochrome P450 2D6 (Homo sapiens, UniProt P10635). The data set is described as follows: Inhibition of human CYP2D6. It counts as ADME.
A short description of data set [5]: Metabolic stability in human liver microsomes assessed as parent compound remaining after 30 mins. It counts as ADME, Microsome. Particulars: read-out: Stability; call rule not given here. In short, it runs like this: (§2)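 Compounds incubated with liver microsomes from human, rat, mouse, dog or monkey. Read-out is percent parent compound remaining at 30 min of incubation.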
Data set [6] deals with Prostaglandin E2 receptor EP2 subtype (Homo sapiens, UniProt P43116). The data set is described as follows: Binding affinity to human EP2 receptor by radioligand displacement assay. In short, it runs like this: as §1
Sequence of Prostaglandin E2 receptor EP2 subtype (P43116 whole entry): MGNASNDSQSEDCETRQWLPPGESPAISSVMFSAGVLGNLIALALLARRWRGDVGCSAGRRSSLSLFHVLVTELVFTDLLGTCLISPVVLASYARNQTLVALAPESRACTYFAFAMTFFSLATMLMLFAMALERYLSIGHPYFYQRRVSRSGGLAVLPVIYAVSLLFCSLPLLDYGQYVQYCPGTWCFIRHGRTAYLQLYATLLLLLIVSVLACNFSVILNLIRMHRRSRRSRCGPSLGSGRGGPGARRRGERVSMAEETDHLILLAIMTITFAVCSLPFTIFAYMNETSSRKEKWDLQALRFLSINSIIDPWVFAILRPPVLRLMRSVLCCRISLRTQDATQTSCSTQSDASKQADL
Data set [7] can be described thus: Half life in mouse at 6 mg/kg, iv. It counts as ADME, organism-based. The arrangement: dose 6 mg/kg, route intravenous. The following applies: in vivo. In short, it runs like this: (§3)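 Single iv dose of 6 mg/kg given to mouse and to rat. Half-life in hours derived from the plasma pharmacokinetic parameters, alongside predicted clearance and steady-state volume of distribution.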

A short description of data set [8]: Half life in rat at 6 mg/kg, iv. Format: ADME, organism-based. The arrangement: dose 6 mg/kg, route intravenous. The following applies: in vivo. In short, it runs like this: as §3
Data set [9] in a line: Metabolic stability in mouse liver microsomes assessed as parent compound remaining after 30 mins. It counts as ADME, Microsome. The following applies: read-out: Stability. In short, it runs like this:
as §2
(In general: Microsomes from liver hold many membrane-bound enzymes, among them those of drug oxidation.)

The target of the next data set is Cytochrome P450 2C9 (Homo sapiens, UniProt P11712). The data set is described as follows: Inhibition of human CYP2C9. It counts as ADME.
Sequence of Cytochrome P450 2C9 (P11712 whole entry): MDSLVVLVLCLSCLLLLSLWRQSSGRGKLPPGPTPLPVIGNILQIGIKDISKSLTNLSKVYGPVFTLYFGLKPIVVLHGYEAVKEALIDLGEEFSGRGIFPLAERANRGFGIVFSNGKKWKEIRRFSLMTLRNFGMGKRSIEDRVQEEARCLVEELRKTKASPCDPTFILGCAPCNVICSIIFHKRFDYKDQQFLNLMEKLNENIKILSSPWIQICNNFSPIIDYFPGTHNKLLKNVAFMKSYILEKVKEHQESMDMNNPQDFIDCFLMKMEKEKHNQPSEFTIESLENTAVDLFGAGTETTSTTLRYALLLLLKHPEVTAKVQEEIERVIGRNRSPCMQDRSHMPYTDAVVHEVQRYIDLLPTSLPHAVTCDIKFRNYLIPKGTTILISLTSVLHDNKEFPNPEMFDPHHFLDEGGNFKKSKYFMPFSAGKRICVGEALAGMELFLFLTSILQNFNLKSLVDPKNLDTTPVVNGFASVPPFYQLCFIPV
For data set [10], the target named is T3, Cytochrome P450 3A4. Description: Inhibition of human CYP3A4 using dibenzylfluorescein as substrate. Format: ADME. In short, it runs like this:
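Inhibition of human CYP3A4 with dibenzylfluorescein (DBF) as substrate. Values given as IC50.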

The species named for another data set is Rattus norvegicus. Description: Antithrombotic activity in rat assessed as platelet aggregation. It counts as functional. In short, it runs like this: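 Functional EP3 antagonism measured in a rat platelet aggregation assay. Values reported as EC50 in nM.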
The target of data set [11] is Prostaglandin E2 receptor EP4 subtype (Homo sapiens, UniProt P35408). The data set is described as follows: Binding affinity to human EP4 receptor by radioligand displacement assay. In short, it runs like this: as §1
Sequence of Prostaglandin E2 receptor EP4 subtype (P35408 whole entry): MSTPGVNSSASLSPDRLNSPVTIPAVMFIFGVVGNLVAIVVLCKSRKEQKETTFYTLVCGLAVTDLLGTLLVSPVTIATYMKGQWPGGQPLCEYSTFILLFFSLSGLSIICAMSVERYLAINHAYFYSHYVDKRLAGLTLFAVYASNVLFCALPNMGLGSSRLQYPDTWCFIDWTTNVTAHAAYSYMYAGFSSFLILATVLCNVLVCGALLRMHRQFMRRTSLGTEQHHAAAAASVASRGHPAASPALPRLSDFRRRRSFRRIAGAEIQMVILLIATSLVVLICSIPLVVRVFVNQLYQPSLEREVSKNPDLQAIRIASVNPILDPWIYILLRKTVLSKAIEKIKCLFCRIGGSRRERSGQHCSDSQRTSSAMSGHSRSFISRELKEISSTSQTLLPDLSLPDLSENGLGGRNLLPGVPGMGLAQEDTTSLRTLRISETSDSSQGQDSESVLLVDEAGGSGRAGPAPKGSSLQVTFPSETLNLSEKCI
Data set [12] is described as follows: Metabolic stability in rat liver microsomes assessed as parent compound remaining after 30 mins. Format: ADME, Microsome. Particulars: read-out: Stability. In short, it runs like this:
as §2

T3 sequence (P08684 whole entry): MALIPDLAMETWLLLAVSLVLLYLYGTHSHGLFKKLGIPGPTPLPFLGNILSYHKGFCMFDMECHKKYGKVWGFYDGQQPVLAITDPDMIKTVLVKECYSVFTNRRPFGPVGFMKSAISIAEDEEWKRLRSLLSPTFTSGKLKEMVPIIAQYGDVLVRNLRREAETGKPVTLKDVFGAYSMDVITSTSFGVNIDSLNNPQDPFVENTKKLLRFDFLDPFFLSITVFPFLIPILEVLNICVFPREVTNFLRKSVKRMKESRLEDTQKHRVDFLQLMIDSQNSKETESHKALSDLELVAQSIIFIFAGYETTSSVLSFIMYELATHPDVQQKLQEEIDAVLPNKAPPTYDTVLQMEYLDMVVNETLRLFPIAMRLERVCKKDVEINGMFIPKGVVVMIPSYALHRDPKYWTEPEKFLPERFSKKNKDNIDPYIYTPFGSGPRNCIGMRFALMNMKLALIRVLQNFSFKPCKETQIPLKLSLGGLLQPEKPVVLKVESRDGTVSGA
Sequence of Prostaglandin F2-alpha receptor (P43088 whole entry): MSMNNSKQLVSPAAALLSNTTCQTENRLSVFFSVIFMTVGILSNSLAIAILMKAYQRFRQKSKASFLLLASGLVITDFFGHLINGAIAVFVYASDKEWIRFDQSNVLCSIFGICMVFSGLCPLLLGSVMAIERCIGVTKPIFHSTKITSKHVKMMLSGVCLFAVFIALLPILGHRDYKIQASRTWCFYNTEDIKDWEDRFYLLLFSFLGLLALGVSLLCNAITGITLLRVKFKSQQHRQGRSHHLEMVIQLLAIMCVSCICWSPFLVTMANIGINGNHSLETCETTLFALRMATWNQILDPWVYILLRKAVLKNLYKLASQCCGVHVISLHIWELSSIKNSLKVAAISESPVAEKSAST
Sequence of Cytochrome P450 2D6 (P10635 whole entry): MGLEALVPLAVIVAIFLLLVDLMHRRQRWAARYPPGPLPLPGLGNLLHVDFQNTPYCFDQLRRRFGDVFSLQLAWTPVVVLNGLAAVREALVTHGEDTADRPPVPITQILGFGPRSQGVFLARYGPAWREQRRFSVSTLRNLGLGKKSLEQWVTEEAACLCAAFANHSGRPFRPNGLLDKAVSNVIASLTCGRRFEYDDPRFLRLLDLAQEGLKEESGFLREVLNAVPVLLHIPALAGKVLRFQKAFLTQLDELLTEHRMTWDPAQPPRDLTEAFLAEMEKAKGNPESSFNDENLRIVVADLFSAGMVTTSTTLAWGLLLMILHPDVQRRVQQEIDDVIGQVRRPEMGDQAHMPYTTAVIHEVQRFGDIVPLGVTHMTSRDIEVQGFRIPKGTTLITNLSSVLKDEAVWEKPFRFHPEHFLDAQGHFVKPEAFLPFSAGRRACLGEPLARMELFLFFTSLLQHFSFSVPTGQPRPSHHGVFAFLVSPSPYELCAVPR
Sequence of Prostacyclin receptor (P43119 whole entry): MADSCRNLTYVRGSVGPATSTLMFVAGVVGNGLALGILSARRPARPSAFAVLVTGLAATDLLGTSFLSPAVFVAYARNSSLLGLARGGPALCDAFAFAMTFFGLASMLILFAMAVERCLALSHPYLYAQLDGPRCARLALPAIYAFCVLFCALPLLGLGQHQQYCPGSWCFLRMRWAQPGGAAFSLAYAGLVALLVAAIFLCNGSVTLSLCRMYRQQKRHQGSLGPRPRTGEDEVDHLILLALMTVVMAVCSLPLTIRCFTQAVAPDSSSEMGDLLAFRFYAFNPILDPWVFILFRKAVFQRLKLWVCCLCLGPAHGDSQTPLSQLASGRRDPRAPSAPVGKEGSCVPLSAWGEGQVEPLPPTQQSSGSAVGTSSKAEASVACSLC

Turning to `O=C(/C=C/c1cccc2c1N(Cc1ccc3ccccc3c1)C(=O)C2O)NS(=O)(=O)c1ccc(F)cc1` (configuration not stated), the IC50 on Prostacyclin receptor was greater than 20000 nM; in data set [1], 19.4 nM; in [2], 0.9 nM; in data set [4] it was greater than 20000 nM; in data set [6] it was greater than 20000 nM; in data set [11], 15100 nM. For the same molecule, the “inhibition (INH)” value against Cytochrome P450 1A2 is “Not Active”; against Cytochrome P450 3A4 [3] it was “Not Active”; at Cytochrome P450 2D6, “Not Active”; against Cytochrome P450 2C9, “Active”; against Cytochrome P450 3A4 [10] it was “Active”. Moreover, the remaining at 0.5 h came out at 97.7% in data set [5], 83.4% in data set [9] and 103% in [12]. The half-life in data set [7] was 2.1 h; in [8], 1.75 h. For the same molecule, the EC50 in the data set listed under Rattus norvegicus amounted to 63 nM.

In general, IC50 refers to the concentration that gives 50% inhibition. One may read the half-life as how long it takes for the measured level to halve. Higher therefore signals slow loss. One may read the EC50 as the concentration giving half of the maximal effect.
